B1: Methionine--tRNA ligase (Staphylococcus aureus subsp. aureus MW2), Q8NY00 G54S (protein)
chain: MAKETFYITTPIYYPSGNLHIGHAYSTVAGDVIARYKRMQGYDVRYLTGTDEHSQKIQEKAQKAGKTEIEYLDEMIAGIKQLWAKLEISNDDFIRTTEERHKHVVEQVFERLLKQGDIYLGEYEGWYSVPDETYYTESQLVDPQYENGKIIGGKSPDSGHEVELVKEESYFFNISKYTDRLLEFYDQNPDFIQPPSRKNEMINNFIKPGLADLAVSRTSFNWGVHVPSNPKHVVYVWIDALVNYISALGYLSDDESLFNKYWPADIHLMAKEIVRFHSIIWPILLMALDLPLPKKVFAHGWILMKDGKMSKSKGNVVDPNILIDRYGLDATRYYLMRELPFGSDGVFTPEAFVERTNFDLANDLGNLVNRTISMVNKYFDGELPAYQGPLHELDEEMEAMALETVKSYTESMESLQFSVALSTVWKFISRTNKYIDETTPWVLAKDDSQKDMLGNVMAHLVENIRYAAVLLRPFLTHAPKEIFEQLNINNPQFMEFSSLEQYGVLTESIMVTGQPKPIFPRLDSEAEIAYIKESMQPPATEEEKEEIPSKPQIDIKDFDKVEIKAATIINAEHVKKSDKLLKIQVDLDSEQRQIVSGIAKFYTPDDIIGKKVAVVTNLKPAKLMGQKSEGMILSAEKDGVLTLVSLPSAIPNGAVIK
B2: Methionine--tRNA ligase (Staphylococcus aureus subsp. aureus MW2), Q8NY00 I57N,G54S (protein)
chain: MAKETFYITTPIYYPSGNLHIGHAYSTVAGDVIARYKRMQGYDVRYLTGTDEHSQKNQEKAQKAGKTEIEYLDEMIAGIKQLWAKLEISNDDFIRTTEERHKHVVEQVFERLLKQGDIYLGEYEGWYSVPDETYYTESQLVDPQYENGKIIGGKSPDSGHEVELVKEESYFFNISKYTDRLLEFYDQNPDFIQPPSRKNEMINNFIKPGLADLAVSRTSFNWGVHVPSNPKHVVYVWIDALVNYISALGYLSDDESLFNKYWPADIHLMAKEIVRFHSIIWPILLMALDLPLPKKVFAHGWILMKDGKMSKSKGNVVDPNILIDRYGLDATRYYLMRELPFGSDGVFTPEAFVERTNFDLANDLGNLVNRTISMVNKYFDGELPAYQGPLHELDEEMEAMALETVKSYTESMESLQFSVALSTVWKFISRTNKYIDETTPWVLAKDDSQKDMLGNVMAHLVENIRYAAVLLRPFLTHAPKEIFEQLNINNPQFMEFSSLEQYGVLTESIMVTGQPKPIFPRLDSEAEIAYIKESMQPPATEEEKEEIPSKPQIDIKDFDKVEIKAATIINAEHVKKSDKLLKIQVDLDSEQRQIVSGIAKFYTPDDIIGKKVAVVTNLKPAKLMGQKSEGMILSAEKDGVLTLVSLPSAIPNGAVIK

How the values were obtained:
[1] = compound: C=C(F)c1sc(CNCCCNc2cc(=O)c3ccccc3[nH]2)c(C)c1Br; assay: Activity of streptococcus aureus MetRS G54S mutant by scintillation proximity assay in presence of tRNA; settings: Staphylococcus aureus
[2] = compound: C=C(F)c1sc(CNCCCNc2cc(=O)c3ccccc3[nH]2)c(C)c1Br; assay: Ratio of Kcat to Km for Staphylococcus aureus MetRS G54S mutant in presence of ATP
In short: (§1)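 Purified recombinant S. aureus MetRS (30 nM) was assayed by ATP:PPi exchange at 30°C in Tris pH 8.0 with Mg acetate, KCl and DTT. [32P]PPi was matched to ATP, and ATP or methionine was varied. Time points from 1 to 10 min were quenched with EDTA, separated by PEI-cellulose TLC and read by phosphorimager. Initial rates were fitted to Michaelis-Menten.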

[3] = compound: C=C(F)c1sc(CNCCCNc2cc(=O)c3ccccc3[nH]2)c(C)c1Br; assay: Ratio of Kcat to Km for Staphylococcus aureus MetRS G54S mutant in presence of tRNA
In short: (§2)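 Purified recombinant S. aureus MetRS was assayed by tRNA aminoacylation at 30°C for 1 to 7.5 min to obtain initial rates. Buffer was Tris pH 8.0 with Mg acetate, 2.5 mM ATP, KCl, DTT, BSA, [3H]methionine and crude E. coli tRNA. Reactions were EDTA-stopped, and charged tRNA was read by scintillation proximity with polylysine beads at pH 2.0.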

[4] = compound: C=C(F)c1sc(CNCCCNc2cc(=O)c3ccccc3[nH]2)c(C)c1Br; assay: Activity of Staphylococcus aureus MetRS G54S mutant by ATP:PPi exchange assay in presence of methionine
In short: (§3)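 Purified S. aureus MetRS (wild type or mutant; E. coli-expressed, ammonium sulfate cut, anion exchange) at 30 nM. ATP:PPi exchange at 30°C in 100 mM Tris-HCl pH 8.0, 5–10 mM Mg acetate, 80 mM KCl, 2.5 mM DTT, [32P]PPi plus cold PPi equal to ATP. Quenched with EDTA over 1–10 min, PEI-cellulose TLC, phosphorimager. Initial velocities versus varied ATP or methionine fit to Michaelis-Menten.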

[5] = compound: C=C(F)c1sc(CNCCCNc2cc(=O)c3ccccc3[nH]2)c(C)c1Br; assay: Ratio of Kcat to Km for Staphylococcus aureus MetRS G54S mutant in presence of methionine; in short: as §1
[6] = compound: C=C(F)c1sc(CNCCCNc2cc(=O)c3ccccc3[nH]2)c(C)c1Br; assay: Activity of Staphylococcus aureus MetRS G54S mutant by ATP:PPi exchange assay in presence of ATP; in short: as §3
[7] = compound: C=C(F)c1sc(CNCCCNc2cc(=O)c3ccccc3[nH]2)c(C)c1Br; assay: Activity of streptococcus aureus MetRS I57N, G54S mutant by scintillation proximity assay in presence of tRNA; settings: Staphylococcus aureus
[8] = compound: C=C(F)c1sc(CNCCCNc2cc(=O)c3ccccc3[nH]2)c(C)c1Br; assay: Ratio of Kcat to Km for Staphylococcus aureus MetRS I57N G54S mutant in presence of ATP; in short: as §1
[9] = compound: C=C(F)c1sc(CNCCCNc2cc(=O)c3ccccc3[nH]2)c(C)c1Br; assay: Ratio of Kcat to Km for Staphylococcus aureus MetRS I57N G54S mutant in presence of tRNA; in short: as §2
[10] = compound: C=C(F)c1sc(CNCCCNc2cc(=O)c3ccccc3[nH]2)c(C)c1Br; assay: Ratio of Kcat to Km for Staphylococcus aureus MetRS I57N G54S mutant in presence of methionine; in short: as §1
[11] = compound: C=C(F)c1sc(CNCCCNc2cc(=O)c3ccccc3[nH]2)c(C)c1Br; assay: Activity of Staphylococcus aureus MetRS I57N, G54S mutant by ATP:PPi exchange assay in presence of methionine; in short: as §3
[12] = compound: C=C(F)c1sc(CNCCCNc2cc(=O)c3ccccc3[nH]2)c(C)c1Br; assay: Activity of Staphylococcus aureus MetRS I57N, G54S mutant by ATP:PPi exchange assay in presence of ATP; in short: as §3

Protein	Km [1]	kcat [1]	kcat/Km [2]	kcat/Km [3]	Km [4]	kcat [4]	kcat/Km [5]	Km [6]	Km [7]	kcat [7]	kcat/Km [8]	kcat/Km [9]	kcat/Km [10]	Km [11]	kcat [11]	Km [12]
B1	0.27 µM	0.009 s⁻¹	10000 M⁻¹ s⁻¹	33000 M⁻¹ s⁻¹	75 µM	5 s⁻¹	70000 M⁻¹ s⁻¹	500 µM								
B2									0.41 µM	0.002 s⁻¹	8000 M⁻¹ s⁻¹	5000 M⁻¹ s⁻¹	20000 M⁻¹ s⁻¹	360 µM	6 s⁻¹	765 µM
